Here are results for 4 compounds from ChEMBL document CHEMBL1139690, “Comparison between two classes of selective EP(3) antagonists and their biological activities” (Bioorg Med Chem Lett, 2006).

Data set [1] addresses Prostaglandin E2 receptor EP2 subtype (Homo sapiens, UniProt P43116). In words: Binding affinity to EP2 receptor.
A short description of data set [2]: Bioavailability in Sprague-Dawley rat at 10 mg/kg, po and 5 mg/kg, iv. It is filed as ADME, organism-based. Particulars: in vivo.
Data set [3] deals with Prostaglandin E2 receptor EP4 subtype (Homo sapiens, UniProt P35408). Put plainly: Binding affinity to EP4 receptor.
For data set [4], the target named is T1, Prostaglandin D2 receptor (Homo sapiens, UniProt Q13258).
T1 sequence (Q13258 whole entry): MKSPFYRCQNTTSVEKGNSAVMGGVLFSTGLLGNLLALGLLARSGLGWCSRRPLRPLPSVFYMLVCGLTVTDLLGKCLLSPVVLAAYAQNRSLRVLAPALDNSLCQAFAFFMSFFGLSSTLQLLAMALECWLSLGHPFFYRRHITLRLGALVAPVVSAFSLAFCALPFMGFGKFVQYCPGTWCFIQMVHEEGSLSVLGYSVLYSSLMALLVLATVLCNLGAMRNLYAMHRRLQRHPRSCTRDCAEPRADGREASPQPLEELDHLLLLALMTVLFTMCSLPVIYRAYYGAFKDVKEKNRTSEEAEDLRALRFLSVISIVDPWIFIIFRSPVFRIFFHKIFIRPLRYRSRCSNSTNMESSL
In words: Binding affinity to DP receptor.

Data set [5] is described as follows: Clearance in Sprague-Dawley rat at 10 mg/kg, po and 5 mg/kg, iv. The note with it: in vivo. Format: ADME, organism-based.
Data set [6] deals with Rattus norvegicus. Put plainly: Concentration in carrageenan-induced hyperalgesic rat at 10 mg/kg, po, 1 hr postdose. Format: functional. In short, it runs like this: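 Young 100 g rats from the hyperalgesia model given 10 mg/kg po in 0.5% methocel as sodium salts; plasma concentration measured 1 h post-dosing, at the time hyperalgesia was assessed.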
The target of data set [7] is T2, Prostaglandin E2 receptor EP1 subtype (Homo sapiens, UniProt P34995).
T2 sequence (P34995 whole entry): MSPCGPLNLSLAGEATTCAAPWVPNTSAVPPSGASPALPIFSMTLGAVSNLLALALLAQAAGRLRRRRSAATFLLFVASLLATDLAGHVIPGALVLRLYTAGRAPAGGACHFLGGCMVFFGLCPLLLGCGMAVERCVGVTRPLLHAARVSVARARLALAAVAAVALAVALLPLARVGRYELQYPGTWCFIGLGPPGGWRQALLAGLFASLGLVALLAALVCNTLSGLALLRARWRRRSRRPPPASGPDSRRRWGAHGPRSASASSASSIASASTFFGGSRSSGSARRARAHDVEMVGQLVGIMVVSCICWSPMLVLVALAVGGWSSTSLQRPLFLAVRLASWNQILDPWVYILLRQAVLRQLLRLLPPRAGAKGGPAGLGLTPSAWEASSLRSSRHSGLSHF
In words: Binding affinity to EP1 receptor.

Data set [8] can be described thus: Stability in rat hepatocytes after 3 hrs. The note with it: read-out: Stability. Format: ADME, cell-based, Hepatocyte. A digest of the protocol: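 Incubation with rat hepatocytes for 3 h; percentage of parent compound recovered intact.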
The target of data set [9] is Prostaglandin F2-alpha receptor (Homo sapiens, UniProt P43088). In words: Binding affinity to FP receptor.
A short description of data set [10]: Metabolism in human hepatocytes. It is filed as ADME, cell-based, Hepatocyte. Particulars: read-out: Activity.
Another data set has as its target T3, Thromboxane A2 receptor (Homo sapiens, UniProt P21731).
T3 sequence (P21731 whole entry): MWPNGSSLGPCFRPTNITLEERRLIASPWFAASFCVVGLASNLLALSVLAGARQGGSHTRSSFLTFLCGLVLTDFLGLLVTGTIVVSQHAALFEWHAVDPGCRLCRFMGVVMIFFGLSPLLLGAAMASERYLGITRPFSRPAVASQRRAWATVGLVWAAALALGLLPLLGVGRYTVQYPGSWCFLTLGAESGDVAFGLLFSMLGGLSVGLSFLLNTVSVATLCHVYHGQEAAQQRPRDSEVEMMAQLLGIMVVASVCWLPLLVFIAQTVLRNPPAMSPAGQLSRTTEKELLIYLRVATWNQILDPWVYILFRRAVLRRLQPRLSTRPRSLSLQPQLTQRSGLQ
Put plainly: Binding affinity to TP receptor.

The subject of data set [11] is Rattus norvegicus. Put plainly: Effect on carrageenan-induced paw hyperalgesia in po dosed rat. Format: functional. (In the carrageenan paw model, swelling and tenderness develop within hours.)
Data set [12] has as its system Rattus norvegicus. Put plainly: Antiinflammatory activity against carrageenan-induced paw edema in po dosed rat. Format: functional.
A short description of data set [13]: Cmax in Sprague-Dawley rat at 10 mg/kg, po and 5 mg/kg, iv after 30 mins. Format: ADME, organism-based. Particulars: in vivo.
The target of the next data set is Prostacyclin receptor (Homo sapiens, UniProt P43119). In words: Binding affinity to IP receptor.
The nature of data set [14]: Half life in Sprague-Dawley rat at 10 mg/kg, po and 5 mg/kg, iv. The note with it: in vivo. Format: ADME, organism-based.
Data set [15] addresses T4, Prostaglandin E2 receptor EP3 subtype (Homo sapiens, UniProt P43115).
T4 sequence (P43115 whole entry): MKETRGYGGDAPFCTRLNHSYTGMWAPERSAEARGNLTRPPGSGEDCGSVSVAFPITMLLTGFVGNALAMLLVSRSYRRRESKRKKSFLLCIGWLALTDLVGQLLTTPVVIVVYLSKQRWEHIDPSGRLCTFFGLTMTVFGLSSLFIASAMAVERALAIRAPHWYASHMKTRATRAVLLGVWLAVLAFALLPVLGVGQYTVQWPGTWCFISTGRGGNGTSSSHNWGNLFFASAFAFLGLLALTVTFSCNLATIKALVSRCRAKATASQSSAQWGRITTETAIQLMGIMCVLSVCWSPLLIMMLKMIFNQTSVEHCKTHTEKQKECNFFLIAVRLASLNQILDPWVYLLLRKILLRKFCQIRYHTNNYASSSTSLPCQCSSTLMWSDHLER
Put plainly: Binding affinity to EP3 receptor in presence of HSA.

The nature of data set [16]: Cmax in Sprague-Dawley rat at 10 mg/kg, po and 5 mg/kg, iv after 1 hr. It is filed as ADME, organism-based. Particulars: in vivo.
For data set [17], the target named is T4, Prostaglandin E2 receptor EP3 subtype. In words: Binding affinity to EP3 receptor.
In data set [18] the target is T5, Prostaglandin E2 receptor EP3 subtype (Homo sapiens) (UniProt P43115).
T5 sequence (whole entry): T4 sequence (P43115 whole entry)
In words: Antagonistic activity at EP3 receptor assessed as inhibition of cAMP production in HEK EBNA cells. The note with it: HEK293-EBNA, filed as antagonist. It is filed as functional, cell-based.

Data set [19] deals with Rattus norvegicus. Put plainly: Concentration in carrageenan-induced hyperalgesic rat at 5 mg/kg, po, 1 hr postdose. It is filed as functional.

Sequence of Prostaglandin E2 receptor EP4 subtype (P35408 whole entry): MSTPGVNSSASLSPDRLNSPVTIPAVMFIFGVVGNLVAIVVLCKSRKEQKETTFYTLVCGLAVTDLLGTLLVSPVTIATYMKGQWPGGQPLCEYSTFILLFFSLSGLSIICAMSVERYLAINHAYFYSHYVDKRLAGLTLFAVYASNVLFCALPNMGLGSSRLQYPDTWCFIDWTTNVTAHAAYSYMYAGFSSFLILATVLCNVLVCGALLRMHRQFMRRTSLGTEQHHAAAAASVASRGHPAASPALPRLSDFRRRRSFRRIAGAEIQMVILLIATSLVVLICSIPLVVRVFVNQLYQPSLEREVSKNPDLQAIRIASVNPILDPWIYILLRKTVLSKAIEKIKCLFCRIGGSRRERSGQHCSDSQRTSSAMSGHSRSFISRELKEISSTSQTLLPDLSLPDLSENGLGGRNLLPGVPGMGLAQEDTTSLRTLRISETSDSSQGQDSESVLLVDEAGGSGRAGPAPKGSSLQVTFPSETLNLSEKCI
Sequence of Prostacyclin receptor (P43119 whole entry): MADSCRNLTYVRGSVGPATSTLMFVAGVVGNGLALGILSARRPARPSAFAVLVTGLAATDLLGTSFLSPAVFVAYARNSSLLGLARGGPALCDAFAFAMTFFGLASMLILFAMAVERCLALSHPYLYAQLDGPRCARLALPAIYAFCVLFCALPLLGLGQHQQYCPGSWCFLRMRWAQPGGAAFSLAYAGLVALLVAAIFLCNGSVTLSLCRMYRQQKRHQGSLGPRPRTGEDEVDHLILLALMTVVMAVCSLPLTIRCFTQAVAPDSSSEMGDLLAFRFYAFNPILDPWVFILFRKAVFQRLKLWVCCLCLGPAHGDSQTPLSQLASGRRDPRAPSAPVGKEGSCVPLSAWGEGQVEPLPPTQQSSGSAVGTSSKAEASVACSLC
Sequence of Prostaglandin F2-alpha receptor (P43088 whole entry): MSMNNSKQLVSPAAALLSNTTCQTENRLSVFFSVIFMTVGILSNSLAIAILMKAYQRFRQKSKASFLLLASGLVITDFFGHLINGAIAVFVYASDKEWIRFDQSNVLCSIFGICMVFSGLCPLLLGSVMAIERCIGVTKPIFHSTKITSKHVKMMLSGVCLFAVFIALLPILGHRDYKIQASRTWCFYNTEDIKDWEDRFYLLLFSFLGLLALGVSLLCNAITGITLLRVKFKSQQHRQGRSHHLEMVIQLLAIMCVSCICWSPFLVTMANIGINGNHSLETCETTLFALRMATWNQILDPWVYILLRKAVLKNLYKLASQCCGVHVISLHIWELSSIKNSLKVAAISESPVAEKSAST
Sequence of Prostaglandin E2 receptor EP2 subtype (P43116 whole entry): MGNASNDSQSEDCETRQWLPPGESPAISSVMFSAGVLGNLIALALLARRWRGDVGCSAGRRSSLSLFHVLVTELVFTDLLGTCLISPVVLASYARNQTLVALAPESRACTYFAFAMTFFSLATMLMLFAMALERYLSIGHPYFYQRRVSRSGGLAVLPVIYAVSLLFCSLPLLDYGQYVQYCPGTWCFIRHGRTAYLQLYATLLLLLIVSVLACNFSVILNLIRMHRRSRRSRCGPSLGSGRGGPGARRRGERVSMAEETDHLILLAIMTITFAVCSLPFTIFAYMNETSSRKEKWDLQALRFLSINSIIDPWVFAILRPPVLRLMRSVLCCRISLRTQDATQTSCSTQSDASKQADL

As for `O=C(/C=C/c1ccccc1Cc1ccc2ccccc2c1)NS(=O)(=O)c1cccs1`, the Ki (in general, the equilibrium dissociation constant of an inhibitor or competing ligand from its target) was 8600 nM (antagonist) in data set [1]; 1300 nM (antagonist) in data set [3]; above 500 nM in [4]; 9600 nM (antagonist) in data set [7]; above 500 nM in [9]; above 500 nM at Thromboxane A2 receptor. Further, at Prostacyclin receptor, the Ki is above 500 nM. Moreover, the bioavailability in data set [2] came to 144%. In data set [5], this compound registered a clearance of 12 mL/min. The Activity in the data set on Rattus norvegicus [6] is 5 µM. In addition, the remaining at 3 h in data set [8] was determined as 43%. In addition, the metabolised in data set [10] was 45%. Also, the ED50 (as a rule, the dose that gives a 50% effect, or the effect in half of the subjects) in the data set with Rattus norvegicus [11] was 6.2 mg/kg; with Rattus norvegicus [12], 1.2 mg/kg. Also, the Cmax (as a rule, the maximum level reached in the sampled fluid or tissue) in data set [13] amounted to 21 µM. The half-life (usually the time needed for the level to fall by half in the phase considered) in data set [14] is 3 h.
With `COc1ccc(Br)cc1S(=O)(=O)NC(=O)/C=C/c1ccccc1Cc1ccc2ccccc2c1`, the Ki in [1] is above 50000 nM; in data set [3] it was 890 nM (antagonist); in data set [15], 6.9 nM (antagonist); in [4], above 500 nM; in data set [7], 39000 nM; in data set [9], above 500 nM. Also, the values for the Ki (in data set [17]; at Thromboxane A2 receptor; on Prostacyclin receptor) were 0.6 nM (antagonist), above 500 nM and above 500 nM, respectively. Besides, in [2], the bioavailability came to 72%. In data set [5], this compound yielded a clearance of 1 mL/min. This compound gave an Activity in the data set on Rattus norvegicus [6] of 32 µM. Further, the remaining at 3 h in data set [8] amounted to 30%. Moreover, in data set [16], the Cmax worked out at 50 µM. The metabolised in data set [10] was 36%. Further, the ED50 with Rattus norvegicus [11] and with Rattus norvegicus [12] was 3.3 mg/kg in each case. Besides, the Kb (commonly the equilibrium dissociation constant of an antagonist, usually derived from a functional assay) in data set [18] was 0.6 nM. Besides, the half-life in [14] is 4 h.
For `O=C(O)/C=C/c1ccccc1Cc1ccc2cc(OCc3ccccc3)ccc2c1`, the Ki in [1] is above 40000 nM; in [3], above 15000 nM; in data set [15], 46 nM (antagonist); in data set [4], 82 nM (antagonist); in data set [7], above 100000 nM; in [9] it was above 500 nM. Also, the Ki in [17] is 3.2 nM (antagonist); at Thromboxane A2 receptor it was above 500 nM; at Prostacyclin receptor, above 500 nM. In data set [2], the bioavailability stood at 59%. In data set [5], this compound returned a clearance of 3.1 mL/min. In the data set with Rattus norvegicus [19], the Activity amounted to 11 µM. In addition, the results for the 50% effective dose (ED50) in the data set with Rattus norvegicus [11] and in the data set with Rattus norvegicus [12] were 4.6 mg/kg and above 10 mg/kg, respectively. For the same compound, the Cmax in [13] was determined as 28 µM. The half-life in data set [14] is 3 h.
On to `Cc1ccc(OCc2ccccc2)c(/C=C/Cc2ccccc2/C=C/C(=O)O)c1`, for which the Ki was 860 nM (antagonist) in data set [1]; 2000 nM (antagonist) in data set [3]; above 500 nM in [4]; 19000 nM in data set [7]; above 500 nM in data set [9]; 9 nM (antagonist) in [17]. Also, the Ki at Thromboxane A2 receptor and at Prostacyclin receptor was above 500 nM in each case. The bioavailability in [2] amounted to 97%. Also, the clearance in data set [5] is 10 mL/min. In the data set on Rattus norvegicus [6], this compound registered an Activity of 1.2 µM. Besides, the remaining at 3 h in data set [8] turned out to be 8%. In addition, the ED50 with Rattus norvegicus [11] came out at 20 mg/kg; with Rattus norvegicus [12] it was 0.9 mg/kg. Moreover, the Kb in data set [18] was 32 nM. In [13], this compound showed a Cmax of 22 µM. In [14], this compound showed a half-life of 2 h.
